# According to ChEMBL document CHEMBL4513216, “Probing the Open Global Health Chemical Diversity Library for Multistage-Active Starting Points for Next-Generation Antimalarials” (ACS Infect Dis, 2020):
# Test: Toxicity liver stage against HepG2, at 10uM
# Format: cell-based
# Design: test concentration 10 uM, cell line HepG2-A16-CD81EGFP
# Conditions: human, HepG2-A16-CD81EGFP cells; read-out: INHIBITION
# Outline: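 Uninfected HepG2-A16-CD81EGFP cells, 3 × 10^3 per well, 1536-well, plated on prespotted compound at 10 μM final, parasite-free screening media added to match infected plates; puromycin 10 μM positive, DMSO 0.5% negative; run in parallel with 48 h PbLuc assay at 37 °C, 5% CO2; viability by CellTiter-Glo luminescence, normalized to controls.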
row,Structure (SMILES),cytotoxicity at 10 µM
1,Cc1cc(N2CCCCC2)nc(N(CCO)CCO)c1C#N,-7.32%
2,Cc1noc(C)c1CN1CC2(CCN(C(=O)c3ccoc3C)C2)CC1=O (configuration not stated),7.78%
3,c1cc(N2CCC3(COCc4cnc(NCC5CC5)nc43)C2)ncn1 (configuration not stated),6.27%
4,Cn1cccc1C(=O)N1C[C@@H]2COC[C@]2(CNS(C)(=O)=O)C1,4.38%
5,CN(Cc1cn2c(n1)CN(C(=O)N(C)C)CC2)Cc1ccco1,4.44%
6,CCn1nc(C)cc1NC(=O)CCn1nc(C)c(Br)c1C,10.8%
7,O=C(O)CCn1nc(C(F)(F)F)c(Cl)c1C1CC1,8.63%
8,Cc1ccc(Cn2nc(C)c3c(C(=O)O)c(Cl)c(C4CC4)nc32)cc1,6.75%
9,O=C(NCCCO)c1nnsc1-c1ccc(Cl)cc1,4.62%
10,Cc1nc(NCc2ccc(C)o2)cc(C(=O)N2CCOCC2)n1,-2.03%
11,CSCc1cccc(S(=O)(=O)NCCCn2ccnc2)c1,4.51%
12,COCCNc1ncc(-c2onc(C)c2C)c(-c2ccco2)n1,5.92%
13,Cc1nc(COc2nc(C(C)C)no2)cs1,11.5%
14,Cc1noc(C)c1C(C)NC(=O)N1CCN(c2cccs2)CC1 (configuration not stated),6.43%
15,CCNC(=O)NC(c1ccc(C)cc1)c1cccc(S(C)(=O)=O)c1 (configuration not stated),-5.82%
16,CN(C(=O)c1ccc(Cl)cn1)c1ccccc1S(C)(=O)=O,-7.17%
17,CCN(C)S(=O)(=O)NCC(C)(O)c1ccsc1 (configuration not stated),1.83%
18,Cn1ncc2c(=O)[nH]c(CN3CCCc4cc(F)ccc43)nc21,-8.23%
19,COCC(=O)Nc1ccc(Sc2nncn2C)c(Cl)c1,-5.48%
20,CCc1nc(C2CCCN(c3ncc(Br)cn3)C2)no1 (configuration not stated),1.47%
21,COCCn1cc(NCc2c[nH]nc2-c2ccc(OC)cc2)cn1,6.05%

row,Structure (SMILES),cytotoxicity at 10 µM
1,CCCn1c(C)cc(C(=O)CN2C(=O)c3ccccc3CS2(=O)=O)c1C,-1.94%
2,O=C(Nc1ccc(CCN2CCC(O)CC2)cc1)Nc1cccnc1,-7.15%
3,Cc1cc(-c2nnn(CCNS(C)(=O)=O)n2)ccc1F,-9.09%
4,CC(C)CCN1Cc2c(C(=O)O)ncn2-c2ccccc2S1(=O)=O,6.72%
5,Cc1ccc(C(=O)N2CC[C@@H]3[C@H]2CCC(=O)N3c2ccccc2)o1,-3.89%
6,COc1cc(-c2cnnc(NCC3CC3)n2)cc(OC)c1OC,8.11%
7,Cc1ccc(CSc2nc(N)cc(NCCC(N)=O)n2)cc1,0.375%
8,CN(CCCSc1ccccc1)C(=O)Cn1ncc(N(C)C)cc1=O,0.0227%
9,CC(C)Cc1nc(CN2CC(=O)N(C)c3ccccc3C2=O)no1,-6.7%
10,CC(C)CCN(C)C(=O)c1cc(CN2CCC(O)CC2)on1,1.06%
11,Cc1cccc(-n2ncc3c2CCCC3NCc2cccc(O)c2)c1C (configuration not stated),3.11%
12,CCC[C@@H]1CN(C(=O)c2ccccc2-c2ccccc2)C[C@H]1N(C)C,2.16%
13,CN1CCc2[nH]cnc2C12CCN(C(=O)CCc1cccs1)CC2,-1.19%
14,COCC[C@]1(O)CCN(S(=O)(=O)c2ccc(C)cc2OC)C[C@H]1C,11.4%
15,NC(=O)c1cccnc1N1CCN(c2ncnc3c2CCNC3)CC1,-3.03%
16,CN(C)S(=O)(=O)NCc1cccnc1Oc1ccc(F)cc1F,8.49%
17,CCNc1nc(C)c(C(=O)N(C)Cc2noc(C)n2)s1,2.43%
18,COCCN(C)CCN1CC2(CCN(C(=O)C3CCOC3)CC2)OC1=O (configuration not stated),-21.8%
19,CN(C)c1ccccc1C(=O)N1C[C@@H](CN2CCCCC2)[C@@H](CO)C1,-12.1%
20,CCc1nc(C)c([C@H]2CN(C)C[C@@H]2C(=O)NCCc2cnccn2)[nH]1,-9.52%
21,N#Cc1ccccc1C(=O)N1CCC2(CC(=O)NC2=O)C1 (configuration not stated),-19.6%

row,Structure (SMILES),cytotoxicity at 10 µM
1,COc1ccccc1Oc1ncccc1CNC(=O)[C@@H](C)NC(C)=O,-2.61%
2,Cc1occc1C(=O)N1CCC2(CCCN(CC3CCC3)C2=O)C1 (configuration not stated),-5.47%
3,CCCNC(=O)c1ccc2c(c1)C(=O)N(CC(C)C)C2=O,-10.2%
4,CC(C)N1CCC(Cc2cnc(-c3cccc(C(=O)O)c3)cn2)C1 (configuration not stated),-2.27%
5,CC1CN(Cc2ccccn2)CCN1c1ccc2nncn2n1 (configuration not stated),-1.07%
6,CCc1ncncc1C(=O)N1CCN(Cc2ccsc2)CC1,0.956%
7,Cc1nc(CC(=O)N2CCCC(n3ccnc3C(C)C)C2)cs1 (configuration not stated),-0.354%
8,Cc1ccccc1C(C)NC(=O)CSCC#N (configuration not stated),-10.2%
9,Cc1nc2ccnn2c(C)c1CCC(=O)N1CCSCC1,-4.24%
10,CC(=O)NC1CCCN(C(=O)NCc2cc[nH]n2)C1 (configuration not stated),-11.5%
11,CCc1nc2n(n1)CC(NCc1cnc(-c3ccccc3)nc1)CC2 (configuration not stated),0.702%
12,CCc1nc2n(n1)CC(NCc1noc(-c3ccc(C)cc3)n1)CC2 (configuration not stated),-4.26%
13,CC(NC(=O)NCC1(c2ccc(F)cc2)CC1)c1nncn1C (configuration not stated),-4.75%
14,CCNc1cc2c(nn1)CCN(C(=O)C(C)c1c(C)noc1C)C2 (configuration not stated),-4.05%
15,O=C(CCn1nc(-c2cccs2)oc1=O)Nc1cccc(F)c1,-5.21%
16,CC(C)c1ncncc1C(=O)N1CCN(Cc2cccnc2)CC1,-5.85%
17,c1cnnc(N2CCCC2CNCc2nc(-c3cccs3)no2)c1 (configuration not stated),-7.69%
18,Cc1ccsc1CNC1CCCN(Cc2noc(C3CC3)n2)C1 (configuration not stated),-4.98%
19,CCn1cc(NC(=O)NCC(C)N2CCCC2)cn1 (configuration not stated),-9.89%
20,CCOc1ncccc1CNC(=O)NC(C)Cn1cccn1 (configuration not stated),-15.7%
21,O=C(CN1CCN(C(=O)c2sccc2C2CC2)CC1)NC1CC1,-3.75%

row,Structure (SMILES),cytotoxicity at 10 µM
1,Cc1cnn(CC2CCCN2C(=O)Cc2c(C)nc(C)[nH]c2=O)c1 (configuration not stated),-3.63%
2,O=C(O)c1cc(S(=O)(=O)Nc2ccccc2)cc2c1OCCO2,-9.26%
3,O=C(CCc1cccs1)N1CCCC(n2ccnc2)C1 (configuration not stated),-1.13%
4,CC(C)n1ccc(C(=O)N2CCCC(n3cncn3)C2)n1 (configuration not stated),-0.312%
5,Cc1cc(C)c(CNC(=O)N2CCOC(c3ccccc3)C2)c(=O)[nH]1 (configuration not stated),0.0687%
6,Cc1cc(C)n(C2CCCN(C(=O)c3cn4cccnc4n3)C2)n1 (configuration not stated),-4.62%
7,CC(=O)Nc1nc(C(=O)N2CCCC(n3ccnc3)C2)cs1 (configuration not stated),-3.44%
8,Cc1cnn(CCNCc2ccc(C#N)cc2F)c1,-2.73%
9,CN(CC1CCCO1)C1CCN(CCc2ccccn2)CC1 (configuration not stated),-5.6%
10,c1cnnc(N2CCCC(NCc3nnc(-c4ccco4)o3)C2)c1 (configuration not stated),-0.986%
11,COc1ncccc1CNC(=O)c1cccc(C)n1,-1.58%
12,Cc1ccc(Cl)cc1N1CCC(CNC(=O)CCn2ccnc2)C1 (configuration not stated),-9.7%
13,CC(Cn1ccnc1)NC(=O)N1CCN(Cc2cccnc2)CC1 (configuration not stated),4.31%
14,Cc1nc(C2CCCN(C(=O)Cn3ccccc3=O)C2)no1 (configuration not stated),-9.37%
15,Cn1nc2c(cc1=O)CN(Cc1coc(-c3cccs3)n1)CC2,-11.1%
16,Cc1ccc(N2CC3(COCCN(Cc4cnn(C)c4)C3)OCC2=O)s1 (configuration not stated),-5.18%
17,COc1ccc(CN2C[C@@H](N(C)Cc3ccco3)[C@H]3OCCC[C@H]32)cc1,1.18%
18,CN(C)CC1CN(Cc2ccsc2)Cc2nccn2C1 (configuration not stated),1.72%
19,O=C(NCc1ccccc1)[C@H]1C[C@H]2CN(S(=O)(=O)C3CC3)C[C@@H]1O2,1.59%
